Measurements taken from ChEMBL document CHEMBL3352175, “2',6'-Dihalostyrylanilines, pyridines, and pyrimidines for the inhibition of the catalytic subunit of methionine S-adenosyltransferase-2” (J Med Chem, 2014).
Active and inactive are the calls of the source. No cut-off for these calls is given here.

Legend:
[1] = Antiproliferative activity against human LS 174T cells by cell viability analyzer; assay type: functional, cell-based; settings: LS174T
How it was run: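 LS174T colon cancer cells seeded at 3 × 10^4 cells/mL, treated next day with compounds at 1–300 nM (freshly made DMSO stocks diluted in buffer). Proliferation read by automated cell viability counting. Triplicate at each concentration; IC50 from concentration–response curves by nonlinear regression one-site fit.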

[2] = biological target: S-adenosylmethionine synthase isoform type-2 (Homo sapiens) (UniProt P31153); assay: Inhibition of recombinant His-tagged MAT2A (unknown origin) using L-methionine and ATP at 30 uM
How it was run: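 Purified His-tagged MAT2A holoenzyme (3 μg) preincubated with compound (30 μM final) 10 min at room temperature, then given L-methionine (50 μM) and ATP (50 μM) in 50 mM Tris pH 8.0, 50 mM KCl, MgCl2; 25 min at room temperature. Released Pi measured by malachite green absorbance at 635 nm; triplicate; activity expressed relative to reference lead.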

[3] = biological target: Voltage-gated inwardly rectifying potassium channel KCNH2 (Homo sapiens, UniProt Q12809); assay: Inhibition of human ERG over-expressed in HEK293 cell membrane by [3H]dofetilide binding assay; assay type: cell membranes
[4] = Ratio of IC50 for human ERG to IC50 for inhibition of human LS174T cell proliferation

Sequence of S-adenosylmethionine synthase isoform type-2 (Homo sapiens) (P31153 whole entry, looked up, canonical isoform): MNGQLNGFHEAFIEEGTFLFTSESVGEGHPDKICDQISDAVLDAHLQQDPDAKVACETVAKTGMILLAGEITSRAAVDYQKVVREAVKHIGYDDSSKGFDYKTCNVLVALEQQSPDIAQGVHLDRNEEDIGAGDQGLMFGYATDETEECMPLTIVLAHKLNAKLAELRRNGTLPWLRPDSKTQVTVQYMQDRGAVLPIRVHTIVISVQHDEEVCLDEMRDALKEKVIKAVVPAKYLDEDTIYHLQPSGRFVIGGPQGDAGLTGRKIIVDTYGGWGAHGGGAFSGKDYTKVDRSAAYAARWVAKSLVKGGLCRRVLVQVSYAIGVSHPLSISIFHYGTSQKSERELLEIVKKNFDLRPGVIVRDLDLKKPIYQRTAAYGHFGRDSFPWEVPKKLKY
Sequence of Voltage-gated inwardly rectifying potassium channel KCNH2 (Q12809 whole entry): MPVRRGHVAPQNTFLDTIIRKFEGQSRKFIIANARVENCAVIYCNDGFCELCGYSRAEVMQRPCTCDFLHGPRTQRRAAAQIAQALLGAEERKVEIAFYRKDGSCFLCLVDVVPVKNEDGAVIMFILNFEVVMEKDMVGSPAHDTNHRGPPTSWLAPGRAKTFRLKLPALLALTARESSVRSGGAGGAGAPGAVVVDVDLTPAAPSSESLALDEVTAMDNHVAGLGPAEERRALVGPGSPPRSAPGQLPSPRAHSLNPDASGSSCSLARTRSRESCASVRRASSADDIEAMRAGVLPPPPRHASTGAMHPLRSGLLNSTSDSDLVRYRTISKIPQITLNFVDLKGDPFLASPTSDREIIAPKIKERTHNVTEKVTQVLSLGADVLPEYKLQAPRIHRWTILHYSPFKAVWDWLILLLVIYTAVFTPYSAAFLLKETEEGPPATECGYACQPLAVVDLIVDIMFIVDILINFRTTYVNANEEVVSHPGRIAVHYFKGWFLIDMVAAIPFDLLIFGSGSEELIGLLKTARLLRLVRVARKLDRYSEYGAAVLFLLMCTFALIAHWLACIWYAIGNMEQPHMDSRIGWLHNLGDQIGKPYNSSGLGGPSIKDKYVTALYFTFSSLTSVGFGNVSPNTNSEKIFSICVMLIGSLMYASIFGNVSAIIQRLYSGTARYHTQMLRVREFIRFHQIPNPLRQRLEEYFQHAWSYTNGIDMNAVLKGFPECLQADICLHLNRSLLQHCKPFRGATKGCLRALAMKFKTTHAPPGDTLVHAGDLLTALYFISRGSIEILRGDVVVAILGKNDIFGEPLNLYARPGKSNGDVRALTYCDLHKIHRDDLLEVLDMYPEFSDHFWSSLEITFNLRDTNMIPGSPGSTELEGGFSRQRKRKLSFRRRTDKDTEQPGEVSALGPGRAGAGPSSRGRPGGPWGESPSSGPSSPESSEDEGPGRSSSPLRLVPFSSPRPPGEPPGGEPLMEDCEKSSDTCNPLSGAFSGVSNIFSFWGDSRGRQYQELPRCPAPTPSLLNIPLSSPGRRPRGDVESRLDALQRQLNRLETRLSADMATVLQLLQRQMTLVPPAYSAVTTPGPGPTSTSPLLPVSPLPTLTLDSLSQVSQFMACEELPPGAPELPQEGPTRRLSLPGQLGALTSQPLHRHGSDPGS

For `CN(C)c1ccc(/C=C/c2c(F)cccc2F)cc1`, the IC50 [1] was 26.9 nM and the inhibition [2] was “Active”.

In the case of `CN(C)c1ccc(/C=C/c2c(F)cccc2Cl)cn1`, the IC50 [1] is reported as 4.7 nM, the inhibition [2] is reported as “Active” and the IC50 [3] is reported as 59500 nM. It also gave a Ratio IC50 [4] of 12700.

In the case of `CN(C)c1ncc(/C=C/c2c(F)cccc2Cl)cn1`, the IC50 [1] is reported as greater than 200 nM.

With `CN(C)c1ccc(/C=C/c2c(F)cccc2F)nc1` the IC50 [1] was 57.9 nM, the inhibition [2] was “Active” and the IC50 [3] was 21100 nM. For the same compound, the Ratio IC50 [4] was 400.

Work on `CNc1ccc(/C=C/c2c(Cl)cccc2Cl)cn1` yielded an IC50 [1] of 19.6 nM.

In the case of `CNc1ccc(/C=C/c2c(F)cccc2Cl)cn1`, the IC50 [1] is reported as 4 nM, the inhibition [2] is reported as “Active” and the IC50 [3] is reported as 19900 nM. It also gave a Ratio IC50 [4] of 5000.

With `CN(C)c1ncc(/C=C/c2c(Cl)cccc2Cl)cn1` the IC50 [1] was greater than 200 nM.

For `CN(C)c1ccc(/C=C/c2c(Cl)cccc2Cl)cn1`, the IC50 [1] was 30.1 nM and the inhibition [2] was “Active”.

`CNc1ncc(/C=C/c2c(Cl)cccc2Cl)cn1` gave an IC50 [1] greater than 200 nM.

For `CN(C)c1ccc(/C=C/c2c(F)cccc2Cl)cc1`, the IC50 [1] was 19.2 nM and the inhibition [2] was “Active”.

In the case of `CNc1ccc(/C=C/c2c(F)cccc2Cl)cc1`, the IC50 [1] is reported as 7.6 nM, the inhibition [2] is reported as “Active” and the IC50 [3] is reported as 49800 nM. The Ratio IC50 [4] was 6600.

In the case of `CCNc1ccc(/C=C/c2c(F)cccc2F)cc1`, the IC50 [1] is reported as 200 nM.

`CCNc1ncc(/C=C/c2c(F)cccc2F)cn1` gave an IC50 [1] greater than 200 nM.

With `CN(C)c1ccc(/C=C/c2c(Cl)cccc2Cl)nc1` the IC50 [1] was 59.5 nM and the inhibition [2] was “Active”.

For `CN(C)c1ccc(/C=C/c2c(Cl)cccc2Cl)cc1`, the IC50 [1] was 214 nM and the inhibition [2] was “Active”.

With `CNc1ncc(/C=C/c2c(F)cccc2F)cn1` the IC50 [1] was greater than 200 nM and the inhibition [2] was “Active”.

In the case of `CNc1ccc(/C=C/c2c(F)cccc2F)cc1`, the IC50 [1] is reported as 7.6 nM, the inhibition [2] is reported as “Active” and the IC50 [3] is reported as 49100 nM. The Ratio IC50 [4] was 6500.

For `CN(C)c1ccc(/C=C/c2c(F)cccc2F)cn1`, the IC50 [1] was 13.3 nM and the inhibition [2] was “Active”.

`CCNc1ccc(/C=C/c2c(F)cccc2F)cn1` gave an IC50 [1] of 31.3 nM.

With `CN(C)c1ccc(/C=C/c2c(F)cccc2Cl)nc1` the IC50 [1] was 20.4 nM, the inhibition [2] was “Active” and the IC50 [3] was 20700 nM. The Ratio IC50 [4] was 1000.

With `CNc1ncc(/C=C/c2c(F)cccc2Cl)cn1` the IC50 [1] was greater than 200 nM.

`CNc1ccc(/C=C/c2c(F)cccc2F)cn1` showed an IC50 [1] of 30.1 nM.

In the case of `CN(C)c1ncc(/C=C/c2c(F)cccc2F)cn1`, the IC50 [1] is reported as greater than 200 nM, the inhibition [2] is reported as “Active” and the IC50 [3] is reported as 40500 nM. The Ratio IC50 [4] was 500.

In the case of `CNc1ccc(/C=C/c2c(Cl)cccc2Cl)cc1`, the IC50 [1] is reported as 50.1 nM and the inhibition [2] is reported as “Active”.
